NPY-Y1 antag = NPY-Y1 receptor antagonists, primary screen, cell-based | Neuropeptide Y receptor type 1 (Homo sapiens), P25929 | HEK293-CNG Y1 cells, membrane potential fluorescence; NPY at EC95, then isoproterenol | inhibition, % at 3.6 µM | actives 1% (n = 200,000);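 active = inhibition above the campaign mean inhibition of all tested compounds plus 3 SD, cut at about 20% in these data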
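Material: HEK293 Y1/CNG channel cell line | Also added: NPY (25 nM), isoproterenol (1 µM), Ro 20-1724 (25 µM) | Compound: One concentration, 3.6 µM, in 0.4% DMSO | Schedule: 3 h dye uptake, 1 h room-temperature compound, 45 min post-isoproterenol | Signal: Membrane-potential fluorescent dye readout | Read-out: % inhibition of NPY effect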
S1P4 antag = S1P4 receptor antagonists, primary screen, cell-based; inhibition, % at 4.98 µM; Sphingosine 1-phosphate receptor 4 (Homo sapiens), O95977; S1P4-expressing cells, antagonist mode, reporter read-out; AID 1510, 2009; actives 0.26% (n = 220,000); in the data active = inhibition above about 29%
Target sequence (O95977 whole entry, looked up): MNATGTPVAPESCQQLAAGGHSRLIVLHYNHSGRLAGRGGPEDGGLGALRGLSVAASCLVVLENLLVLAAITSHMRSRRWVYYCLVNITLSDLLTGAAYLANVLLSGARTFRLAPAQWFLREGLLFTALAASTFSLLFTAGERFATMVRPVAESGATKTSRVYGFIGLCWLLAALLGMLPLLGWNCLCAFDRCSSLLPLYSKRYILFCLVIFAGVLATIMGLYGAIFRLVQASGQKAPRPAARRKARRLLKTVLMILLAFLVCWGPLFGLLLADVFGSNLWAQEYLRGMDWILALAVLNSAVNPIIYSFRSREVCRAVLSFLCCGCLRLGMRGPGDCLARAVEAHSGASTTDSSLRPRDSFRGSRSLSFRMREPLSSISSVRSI
NPY Y2 blocker = NPY-Y2 receptor antagonists, primary screen, cell-based; Neuropeptide Y receptor type 2 (Homo sapiens), P49146; NPY-Y2 expressing cells, antagonist mode; inhibition, % at 2.7 µM; actives 0.99% (n = 140,000); in the data active = inhibition above about 17%
Target sequence (P49146 whole entry, looked up): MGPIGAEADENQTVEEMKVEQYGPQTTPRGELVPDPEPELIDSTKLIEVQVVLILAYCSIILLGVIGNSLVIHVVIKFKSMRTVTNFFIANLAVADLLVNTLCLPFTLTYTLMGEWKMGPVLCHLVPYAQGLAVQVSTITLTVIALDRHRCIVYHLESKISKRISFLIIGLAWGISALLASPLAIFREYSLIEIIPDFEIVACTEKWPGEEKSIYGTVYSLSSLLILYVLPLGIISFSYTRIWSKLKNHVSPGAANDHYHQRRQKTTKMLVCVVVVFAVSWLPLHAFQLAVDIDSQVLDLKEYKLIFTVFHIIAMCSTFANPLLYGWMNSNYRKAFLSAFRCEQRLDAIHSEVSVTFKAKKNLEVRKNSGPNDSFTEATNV
S1P4 agonist = S1P4 receptor agonists, primary screen, cell-based | Sphingosine 1-phosphate receptor 4 (Homo sapiens), O95977 | S1P4-expressing cell line, agonist reporter assay | activation, % at 4.98 µM | actives 0.35% (n = 220,000) | AID 1509, 2009; in the data active = activation above about 11%
NPY1 pot ag = NPY-Y1 receptor potentiators or agonists, primary screen, cell-based | Neuropeptide Y receptor type 1 (Homo sapiens), P25929 | NPY-Y1 expressing cells, potentiator/agonist activation | activation, % at 3.6 µM | actives 0.37% (n = 220,000); in the data active = activation above about 33%, passing the limit was not always enough;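 also: cells stimulated with NPY at EC10 then isoproterenol at EC100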
NPY2 pot ag = NPY-Y2 potentiators or agonists, primary screen, cell-based; actives 0.45% (n = 220,000); activation, % at 3.6 µM; AID 1359, 2008; cells expressing NPY-Y2, potentiator/agonist read-out; Neuropeptide Y receptor type 2 (Homo sapiens), P49146; in the data active = activation above about 27%;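 also: cells stimulated with NPY near EC25 plus isoproterenol at EC100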
NPY-Y2 pot conf = NPY-Y2 potentiators or agonists, confirmation, cell-based | cell-based NPY-Y2 potentiator/agonist assay | actives 20% (n = 450) | AID 1539, 2009 | shares compounds with NPY2 pot ag | activation, % at 3.6 µM; in the data active = activation above about 33%
NPY-Y1 potentiator = NPY-Y1 potentiators or agonists, counter-screen for NPY-Y2 potentiator project, cell-based, fluorescence; Y1 HEK293-CNG cells, membrane potential fluorescence; activation, % at 3.6 µM; shares compounds with NPY2 pot ag; actives 20% (n = 450); in the data active = activation above about 45%;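 also: cells stimulated with submaximal NPY then isoproterenol with phosphodiesterase inhibitor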
NPY-Y1 ag 2 = NPY-Y1 direct agonists, selectivity assay for NPY-Y2 potentiator project, cell-based, fluorescence. AID 1702, 2009. shares compounds with NPY2 pot ag. activation, % at 3.6 µM. HEK293 Y1-CNGC, membrane potential fluorescence, agonism. actives 37% (n = 450);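 active = activation above the mean of DMSO-only control wells plus 3 SD, cut at about 18% in these data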;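 also: cells stimulated with 1 µM isoproterenol plus the PDE inhibitor Ro 20-1724; Y1 agonists lower the membrane potential dye signal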
CNGC inhibitor = CNGC cAMP sensor activity inhibitors, counter-screen for NPY-Y2 potentiator project, cell-based, HEK293-CNG parental, membrane potential fluorescence | actives 32% (n = 450) | shares compounds with NPY2 pot ag | inhibition, % at 3.6 µM | isoproterenol cAMP | AID 1703, 2009;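 active = inhibition above the control-well mean plus 3 SD of those wells, cut at about 22% in these data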
Y2 agonist ctr = NPY-Y2 direct agonists, counter-screen for NPY-Y2 potentiator project, cell-based, fluorescence; shares compounds with NPY2 pot ag; HEK293 Y2/CNGC cells, membrane potential fluorescence, agonist mode; activation, % at 3.6 µM; actives 56% (n = 450); AID 1710, 2009;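 active = activation above the mean of solvent-only control wells plus 3 SD, cut at about 10% in these data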;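 also: cells stimulated by isoproterenol with no NPY added so direct agonism is tested; agonism lowers probe fluorescence through less cAMP and CNG channel opening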
Hits are given with their value; i = inactive; nt = not tested or not shown. Rows were chosen to be rich in hits. Some 2.4% of all compounds tested hit in one or more screens of this group.

SMILES	NPY-Y1 antag	S1P4 antag	NPY Y2 blocker	S1P4 agonist	NPY1 pot ag	NPY2 pot ag	NPY-Y2 pot conf	NPY-Y1 potentiator	NPY-Y1 ag 2	CNGC inhibitor	Y2 agonist ctr
COc1ccc(/C=C2\Cc3ccccc3C2=O)cc1OC	nt	i	nt	i	i	i	nt	nt	nt	nt	nt
COc1ccc(N2C(=O)CC(N3CCC(O)(c4ccc(Cl)cc4)CC3)C2=O)cc1 (configuration not stated)	i	i	i	i	i	i	nt	nt	nt	nt	nt
Cc1cc(N/C(=N/S(=O)(=O)c2ccc(F)cc2)c2ccccc2)n(-c2ccccc2)n1	i	i	nt	i	i	28.1	i	i	i	i	i
COc1ccc2c(c1)-c1c(ssc1=S)C(C)(C)N2C(=O)CSC1=NCCS1	i	i	i	i	i	43.0	i	i	23.5	23.5	19.9
CN(C)NC1=CC(=[N+]2CCCC2)CC(C)(C)C1	i	i	nt	i	i	i	nt	nt	nt	nt	nt
O=C(C1CCC(CNc2nc(=S)[nH]c3ccccc23)CC1)N1CCN(c2ccc(F)cc2)CC1 (configuration not stated)	i	i	nt	i	i	i	nt	nt	nt	nt	nt
Cc1nc2ccc(Cl)cc2nc1C	nt	i	nt	i	i	i	nt	nt	nt	nt	nt
COc1ccc(CC(=O)NNC(=O)c2nn(Cc3ccccc3)c(=O)c3ccccc23)cc1OC	nt	i	nt	i	i	i	nt	nt	nt	nt	nt
CC(C)NC(=O)NC(=O)COC(=O)c1cccc(S(=O)(=O)N2CCCCC2)c1	i	i	i	i	i	i	nt	nt	nt	nt	nt
O=S(=O)(c1ccccc1)N1CCC(O)(CSc2ccc(Cl)cc2)CC1	i	i	i	i	i	33.8	i	i	i	i	i
Cc1ccc(/C=N/NC(=O)c2ccc(Cn3cc([N+](=O)[O-])cn3)o2)cc1	i	i	i	i	i	i	nt	nt	nt	nt	nt
CCCOc1ccc(/C=N/NC(=O)c2ccc(Cn3cc([N+](=O)[O-])cn3)o2)cc1	i	i	i	i	i	40.7	i	i	i	i	i
CSc1nc2sc3c(c2c(=O)n1CC(C)C)CC(C)(C)OC3	nt	i	nt	i	i	i	nt	nt	nt	nt	nt
Cc1c(C(C)C)c(=O)n(-c2ccc(S(=O)(=O)NCc3ccccc3)cc2)n1C	i	i	nt	i	i	35.1	i	i	i	i	i
Cc1c([N+](=O)[O-])c(C(=O)Sc2ccc(Br)cc2)nn1C	nt	i	nt	i	i	44.0	i	i	i	i	15.7
CC(=O)c1ccc(NC(=O)COC(=O)c2ccccc2N=Nc2ccc(N(C)C)cc2)cc1	i	i	i	i	i	44.3	47.6	61.9	50.1	44.3	41.5
Cc1nn(CC(=O)Nc2cccc(S(N)(=O)=O)c2)c(C)c1[N+](=O)[O-]	i	i	i	i	i	i	nt	nt	nt	nt	nt
COc1ccc(N=c2oc3cc(O)ccc3cc2C(=O)Nc2ccccn2)cc1OC	i	i	nt	i	i	i	nt	nt	nt	nt	nt
CC(=O)N1Cc2cc([N+](=O)[O-])ccc2Oc2ccccc21	i	i	nt	i	i	i	nt	nt	nt	nt	nt
CC(=O)Nc1ccc(S(=O)(=O)N2CCC(n3cnc4cc(F)ccc43)CC2)cc1	i	i	i	i	i	35.1	i	i	i	i	i
COC(=O)CSc1nnc(-c2ccc(OC)cc2OC)o1	i	i	i	i	i	49.9	36.1	61.4	36.1	49.1	24.8
CN(C)CCCN(C(=O)/C=C/c1cccs1)c1nc2c(F)cccc2s1	i	i	nt	i	i	35.9	65.8	73.4	54.9	63.4	64.5
Cc1ncccc1C(=O)N1CCCC(C(=O)c2ccc3c4c(cccc24)CC3)C1 (configuration not stated)	i	i	nt	i	i	72.2	i	i	i	i	i
Cc1cccc2sc(N(CCN(C)C)C(=O)/C=C/c3cccs3)nc12	i	i	i	i	i	52.9	91.0	112.2	96.8	86.1	100.3
Cc1cc(O)ccc1N/C=C/c1onc(C)c1[N+](=O)[O-]	i	i	nt	i	i	i	nt	nt	nt	nt	nt
SMILES	NPY-Y1 antag	S1P4 antag	NPY Y2 blocker	S1P4 agonist	NPY1 pot ag	NPY2 pot ag	NPY-Y2 pot conf	NPY-Y1 potentiator	NPY-Y1 ag 2	CNGC inhibitor	Y2 agonist ctr
CC1(C)Cc2nc(-c3ccccc3)nc(SCC(O)CO)c2CO1 (configuration not stated)	nt	i	nt	i	i	i	nt	nt	nt	nt	nt
N#C/C(=N\Nc1cccc(C(F)(F)F)c1)C(=O)c1ccsc1	nt	i	nt	i	i	50.5	i	i	i	i	i
C/C(=N\NC(=O)C1COc2ccccc2O1)c1ccc(N2CCOCC2)cc1 (configuration not stated)	i	i	nt	i	i	i	nt	nt	nt	nt	nt
Cc1cc2c(cc1C)N(C(=O)CSC1=NCCS1)C(C)(C)c1ssc(=S)c1-2	i	i	i	i	i	41.6	i	i	23.7	i	29.4
COC(=O)/C(=C\Nc1cccc(Cl)c1C)c1ncc(C(F)(F)F)cc1Cl	i	i	i	i	i	57.5	i	i	i	i	i
O=C(COC(=O)c1ccc(S(=O)(=O)NCc2ccco2)cc1)NC1CCCCCC1	i	i	i	i	i	i	nt	nt	nt	nt	nt
Cc1ccc(/C=N/NC(=O)CNC(=O)c2ccc(S(=O)(=O)N3CCCC3)cc2)o1	i	i	nt	i	i	83.8	i	i	i	i	i
CCc1ccc(NC(=S)N(Cc2ccc(Cl)cc2)Cc2ccc(C(=O)O)cc2)cc1	i	i	nt	i	i	32.3	i	i	i	i	i
CC(C)C(=O)Nc1ccc(N2CCN(c3ccc(F)cc3)CC2)cc1	i	i	nt	i	i	30.9	i	i	i	i	i
CC(C)(C)n1nnnc1C(c1cccc(C#N)c1)N1CCCc2ccccc21 (configuration not stated)	i	i	i	i	i	27.1	i	i	i	i	i
NC(=O)c1cccc(S(=O)(=O)N2CCCCC2)c1	i	i	i	i	i	i	nt	nt	nt	nt	nt
COc1ccc(OCC(O)CNC(=O)c2sccc2Cl)cc1 (configuration not stated)	nt	i	nt	i	i	i	nt	nt	nt	nt	nt
Cc1nc2ccc(NC(=S)N3CCOCC3)cc2nc1C	i	i	nt	i	i	i	nt	nt	nt	nt	nt
CC[C@H](C)[C@@H]1NC(=O)c2cc([N+](=O)[O-])cc(I)c2SC[C@@H](C(N)=O)NC(=O)[C@H](CCCCN)NC1=O	i	i	i	i	i	i	nt	nt	nt	nt	nt

Assay outcomes: PubChem BioAssay, The Scripps Research Institute Molecular Screening Center
